Results as given in ChEMBL document CHEMBL2057092, “The SAR analysis of TRPV1 agonists with the α-methylated B-region” (Bioorg Med Chem Lett, 2012).

Key:
[1] = target: Transient receptor potential cation channel subfamily V member 1 (Rattus norvegicus) (UniProt O35433); assay: Antagonist activity at rat TRPV1 expressed in CHO cells assessed as inhibition of calcium uptake at 30 uM; assay type: functional, cell-based
[2] = target: Transient receptor potential cation channel subfamily V member 1 (Rattus norvegicus) (UniProt O35433); assay: Agonist activity at rat TRPV1 expressed in CHO cells assessed as calcium uptake at 300 nM relative to capsaicin; assay type: functional, cell-based
[3] = target: T1, Transient receptor potential cation channel subfamily V member 1 (Rattus norvegicus, UniProt O35433); assay: Agonist activity at rat TRPV1 expressed in CHO cells assessed as calcium uptake; assay type: functional, cell-based
T1 sequence (O35433 whole entry): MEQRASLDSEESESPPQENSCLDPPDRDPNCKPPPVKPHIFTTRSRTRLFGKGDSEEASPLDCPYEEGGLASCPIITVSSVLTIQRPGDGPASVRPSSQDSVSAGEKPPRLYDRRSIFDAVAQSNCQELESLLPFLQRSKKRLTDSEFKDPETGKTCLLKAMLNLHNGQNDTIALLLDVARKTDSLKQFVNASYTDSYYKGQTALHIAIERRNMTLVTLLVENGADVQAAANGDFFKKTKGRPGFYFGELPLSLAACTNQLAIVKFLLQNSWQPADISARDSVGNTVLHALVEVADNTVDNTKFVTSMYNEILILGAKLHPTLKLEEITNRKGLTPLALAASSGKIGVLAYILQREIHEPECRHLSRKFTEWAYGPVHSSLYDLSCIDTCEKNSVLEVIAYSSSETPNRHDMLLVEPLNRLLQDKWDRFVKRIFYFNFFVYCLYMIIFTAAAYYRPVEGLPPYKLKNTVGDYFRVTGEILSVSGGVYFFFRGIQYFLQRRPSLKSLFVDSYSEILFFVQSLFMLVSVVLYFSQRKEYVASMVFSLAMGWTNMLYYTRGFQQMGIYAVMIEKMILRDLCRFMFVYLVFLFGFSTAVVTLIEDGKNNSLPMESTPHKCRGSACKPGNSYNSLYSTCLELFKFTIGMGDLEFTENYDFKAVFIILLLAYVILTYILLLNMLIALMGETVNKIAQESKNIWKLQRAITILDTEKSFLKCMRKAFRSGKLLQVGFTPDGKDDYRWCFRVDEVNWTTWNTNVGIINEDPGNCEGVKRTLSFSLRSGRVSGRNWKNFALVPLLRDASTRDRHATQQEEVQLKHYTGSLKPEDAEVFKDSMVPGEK
Outline: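 Functional agonism was read as 45Ca2+ uptake in CHO cells heterologously expressing rat TRPV1.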

[4] = target: T1, Transient receptor potential cation channel subfamily V member 1; assay: Displacement of [3H]RTX from rat TRPV1 expressed in CHO cells; assay type: cell-based

Chain of Transient receptor potential cation channel subfamily V member 1 (Rattus norvegicus) (O35433 whole entry): as above

SMILES	inhibition [1] [%]	Activity [2] [%]	EC50 [3] [nM]	Ki [4] [nM]
CCCCCCCCC(=O)NC(C)c1ccc(O)c(OC)c1 (stereo unspecified)	44	72	1580	4280
CC(C)(C)c1ccc(CNC(=O)Cc2ccc(O)c(F)c2)cc1	30		911	808
CCCCCCCCNC(=O)Cc1ccc(O)c(OC)c1			77	848
CC(C)(C)c1ccc(CNC(=O)Cc2ccc(OCCN)c(F)c2)cc1	18	63		10100
COc1cc(C(C)C(=O)NCc2ccc(C(C)(C)C)cc2)ccc1OCCN (stereo unspecified)	16		238	504
CC(C)(C)c1ccc(CNC(=O)Cc2ccc(OCCN)c(Cl)c2)cc1	56	36		2470
CCCCCCCCCNC(=O)Cc1ccc(O)c(OC)c1			61	240
COc1cc(C(C)C(=O)NCCCc2ccc(C)c(C)c2)ccc1O (stereo unspecified)			21.3	177
CCCCCCCCCC(=O)NCc1ccc(O)c(OC)c1			83	864
COc1cc(C(C)C(=O)NCc2ccc(C(C)(C)C)cc2)ccc1O (stereo unspecified)	15		24	308
CC(C(=O)NCc1ccc(C(C)(C)C)cc1)c1ccc(O)c(F)c1 (stereo unspecified)	20		221	178
CC(C(=O)NCc1ccc(C(C)(C)C)cc1)c1ccc(OCCN)c(F)c1 (stereo unspecified)		91		2160
CC(C(=O)NCc1ccc(C(C)(C)C)cc1)c1ccc(OCCN)c(Cl)c1 (stereo unspecified)	38	75		380
COc1cc(C(C)C(=O)NCCCc2ccc(C)c(C)c2)ccc1OCCN (stereo unspecified)			404	518
CCCCCCCC/C=C/CCCCCCCC(=O)NC(C)c1ccc(O)c(OC)c1 (stereo unspecified)			678	226
CCCCCCCCCNC(=O)C(C)c1ccc(O)c(OC)c1 (stereo unspecified)			26.3	159
COc1cc(CC(=O)NCCCc2ccc(C)c(C)c2)ccc1OCCN [DAVASAICIN]			589	930
CCCCCCCCCC(=O)NC(C)c1ccc(O)c(OC)c1 (stereo unspecified)	28		1250	3300
COc1cc(CC(=O)NCc2ccc(C(C)(C)C)cc2)ccc1OCCN	12		358	1230
CC(C(=O)NCc1ccc(C(C)(C)C)cc1)c1ccc(O)c(Cl)c1 (stereo unspecified)	9	77		33.1
CCCCCCCC/C=C\CCCCCCCC(=O)NCc1ccc(O)c(OC)c1 [OLVANIL]			202	142
COc1cc(C(C)NC(=S)NCc2ccc(C(C)(C)C)cc2)ccc1OCCN (stereo unspecified)			5800	1430
COc1cc(CNC(=S)NCc2ccc(C(C)(C)C)cc2)ccc1O			2.6	
COc1cc(C/N=C(\S)NCc2ccc(C(C)(C)C)cc2)ccc1OCCN			132	84
CCCCCCCCC(=O)NCc1ccc(O)c(OC)c1 [NONIVAMIDE]			223	1220
CC(C)(C)c1ccc(CNC(=O)Cc2ccc(O)c(Cl)c2)cc1			206	132
CCCCCCCCNC(=O)C(C)c1ccc(O)c(OC)c1 (stereo unspecified)			130	744
COc1cc(CC(=O)NCCCc2ccc(C)c(C)c2)ccc1O			41	354
COc1cc(C(C)NC(=S)NCc2ccc(C(C)(C)C)cc2)ccc1O (stereo unspecified)	35	70	380	194
